Results on four compounds are retold here after article PMC4804703 (ACS chemical neuroscience, 2015).

The nature of assay [1]: Binding to membranes from nontransfected cells. As to conditions: membranes from nontransfected Flp-In-293 cells; data not shown. The procedure, abridged:
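Membranes from non-transfected Flp-In-293 cells were prepared by cavitation and ultracentrifugation and resuspended in TME (25 mM Tris-HCl, 5 mM MgCl₂, 1 mM EDTA, pH 7.4). […] Filters were washed in ice-cold buffer and counted by scintillation.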

Assay [2] addresses WT and Cys mutant hCB1R variants. Put plainly: Saturation binding of [^3H]CP55,940, Flp-In-293 membranes. On the set-up: species or system human. The settings on record: average across all six hCB1R variants; mean ± SEM, n = 6.
The target in assay [3] is CB1R in mouse hippocampus (Mus musculus, UniProt P47746). Put plainly: [^35S]GTPγS binding, mouse hippocampus membranes. The format is biochemical. The settings on record: for EC50: read-out: EC50, stimulation of [^35S]GTPγS binding, n = 3–4.
CB1R in mouse hippocampus, sequence (P47746 whole entry): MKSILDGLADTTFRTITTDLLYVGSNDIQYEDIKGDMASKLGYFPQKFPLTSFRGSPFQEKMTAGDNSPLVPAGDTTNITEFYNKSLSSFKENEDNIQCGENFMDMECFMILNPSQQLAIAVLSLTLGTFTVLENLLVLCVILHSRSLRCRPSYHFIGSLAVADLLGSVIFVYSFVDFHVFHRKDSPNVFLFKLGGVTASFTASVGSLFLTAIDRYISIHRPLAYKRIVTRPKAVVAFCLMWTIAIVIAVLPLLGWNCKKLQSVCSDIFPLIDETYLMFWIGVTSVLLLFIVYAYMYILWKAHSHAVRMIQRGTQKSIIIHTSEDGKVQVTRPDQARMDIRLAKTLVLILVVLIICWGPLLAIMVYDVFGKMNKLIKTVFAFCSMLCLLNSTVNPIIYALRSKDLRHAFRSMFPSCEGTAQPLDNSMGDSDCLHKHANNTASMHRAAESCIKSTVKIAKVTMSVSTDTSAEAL
The target in the next assay is rat CB1R (rCB1R). As to conditions: cited from earlier work; for selectivity vs CB2R: rCB1R vs CB2R.
For assay [4], the target named is T1, hCB1R C7.42(386)S (Homo sapiens, UniProt P21554, C386S). As to the kind of experiment: Covalent labeling assay. The format is binding. As to conditions: C7.42(386)S mutant; 20 nM AM3677. The procedure, abridged: (§1)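 Flp-In-293 membranes stably expressing the Cys→Ser hCB1R mutant, at 0.8 mg/mL in TME-0.1% BSA, were preincubated with 20 nM test compound (controls without) at 30 °C for 1 h. Unbound probe was removed by 27 000g spins, TME-1% BSA washes (one 20 min at 30 °C) and TME washes.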
T1 sequence (P21554 whole entry C386S): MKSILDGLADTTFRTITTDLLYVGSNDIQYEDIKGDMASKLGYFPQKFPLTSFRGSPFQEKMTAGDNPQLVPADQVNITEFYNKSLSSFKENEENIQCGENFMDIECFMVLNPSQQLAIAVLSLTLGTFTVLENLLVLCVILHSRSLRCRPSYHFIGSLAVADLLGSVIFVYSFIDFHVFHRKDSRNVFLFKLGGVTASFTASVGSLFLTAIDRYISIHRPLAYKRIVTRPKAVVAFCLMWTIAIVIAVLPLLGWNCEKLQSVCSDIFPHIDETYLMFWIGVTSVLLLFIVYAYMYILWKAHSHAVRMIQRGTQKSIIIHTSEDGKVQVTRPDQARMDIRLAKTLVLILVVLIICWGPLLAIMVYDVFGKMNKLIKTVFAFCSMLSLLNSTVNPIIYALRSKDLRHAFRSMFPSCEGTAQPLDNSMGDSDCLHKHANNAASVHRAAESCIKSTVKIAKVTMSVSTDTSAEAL

The target of assay [5] is T1, hCB1R C7.42(386)S. Put plainly: Competition binding with [^3H]CP55,940, Flp-In-293 membranes. As to conditions: read-out: apparent Ki (95% CI); C7.42(386)S mutant; [^3H]CP55,940 0.75 nM.
Assay [6] deals with T2, hCB1R C7.38(382)S (Homo sapiens, UniProt P21554, C382S). Put plainly: Covalent labeling assay. The format is binding. The settings on record: C7.38(382)S mutant; 20 nM AM3677. The procedure, abridged: as §1
T2 sequence (P21554 whole entry C382S): as the sequence (P21554 whole entry C386S) above, with C382S, S386C counted along it
Assay [7] deals with hemagglutinin (HA)-tagged rCB1R (Rattus norvegicus, UniProt P20272). As to the kind of experiment: CB1R internalization, HEK293 cells. It counts as cell-based. As to conditions: 30 min at 37 °C; best-fit sigmoidal curve.
hemagglutinin (HA)-tagged rCB1R, sequence (P20272 whole entry): as the sequence (P47746 whole entry) above, with D95E counted along it
Assay [8] addresses T3, hCB1R C6.47(355)S (Homo sapiens, UniProt P21554, C355S). As to the kind of experiment: Covalent labeling assay. As to conditions: C6.47(355)S mutant; AM3677 10-fold apparent Ki. It counts as binding. In outline:
as §1

For a further assay, the target named is hCB1R (Homo sapiens, UniProt P21554). Put plainly: Cellular cAMP assay, forskolin-stimulated, Flp-In-293 cells. It counts as cell-based. The settings on record: for potency relative to AEA, inhibition of forskolin-stimulated cAMP production: greater than the potency reported for AEA in this assay.
hCB1R, sequence (P21554 whole entry): as the sequence (P21554 whole entry C386S) above, with S386C counted along it
The target of assay [9] is T2, hCB1R C7.38(382)S. As to the kind of experiment: Competition binding with [^3H]CP55,940, Flp-In-293 membranes. The settings on record: read-out: apparent Ki (95% CI); C7.38(382)S mutant; [^3H]CP55,940 0.75 nM.
In assay [10] the target is T4, hCB1R C1.55(139)S (Homo sapiens, UniProt P21554, C139S). Described as above. The settings on record: read-out: apparent Ki (95% CI); C1.55(139)S mutant; [^3H]CP55,940 0.75 nM.
T4 sequence (P21554 whole entry C139S): as the sequence (P21554 whole entry C386S) above, with C139S, S386C counted along it
The subject of assay [11] is Flp-In cells that were not transfected with CB1Rs. Put plainly: Cellular cAMP assay, non-transfected control cells. The settings on record: routine control; data not shown. The format is cell-based.
Assay [12] concerns the target T4, hCB1R C1.55(139)S. As to the kind of experiment: Covalent labeling assay. The format is binding. The settings on record: C1.55(139)S mutant; 20 nM AM3677. The procedure, abridged: as §1
Assay [13] deals with T5, hCB1R C4.47(238)S (Homo sapiens, UniProt P21554, C238S). Put plainly: Covalent labeling assay. The settings on record: C4.47(238)S mutant. It counts as binding. The procedure, abridged: as §1
T5 sequence (P21554 whole entry C238S): as the sequence (P21554 whole entry C386S) above, with C238S, S386C counted along it
Assay [14] has as its target T3, hCB1R C6.47(355)S. Put plainly: Competition binding with [^3H]CP55,940, Flp-In-293 membranes. As to conditions: read-out: apparent Ki (95% CI); C6.47(355)S mutant; [^3H]CP55,940 0.75 nM.
Assay [15] addresses T5, hCB1R C4.47(238)S. Described as above. As to conditions: read-out: apparent Ki (95% CI); C4.47(238)S mutant; [^3H]CP55,940 0.75 nM.
The subject of another assay is recombinant hCB1R. The settings on record: cited from earlier work.

Molecules are shown by their SMILES. “Also recorded” adds a separate entry of the source. Where two headings read alike, the source gives them in different places.

T3 sequence (P21554 whole entry C355S): as the sequence (P21554 whole entry C386S) above, with C355S, S386C counted along it

Take `CCCCCCC(C)(C)c1ccc([C@@H]2C[C@H](O)CC[C@H]2CCCO)c(O)c1` [CP55,940, reference compound]: in [1], the specific binding result is reported as “No specific”. Further, the Kd in assay [2] came to 5.4 ± 0.8 nM. The EC50 in [3] (mean ± SEM) stood at 1100 ± 200 nM.

Consider `CCCCC/C=C\C/C=C\C/C=C\C/C=C\CCCC(=O)NCCO` [AEA, arachidonoylethanolamide, reference compound], for which, in [3] (read-out: maximum response, [^35S]GTPγS binding), the Emax came to 34 ± 1.5%. Further, on rat CB1R (rCB1R) (rCB1R), the Ki is 61 nM.

For the compound `O=C(CCC/C=C\C/C=C\C/C=C\C/C=C\CCCCCN=C=S)NC1CC1` [AM3677, 20-isothiocyanato-eciosa-5,8,11,14-tetraenoic acid cyclopropylamide], the “degree of irreversible labeling” value at hCB1R C7.42(386)S [4], on hCB1R C7.38(382)S [6], at hCB1R C1.55(139)S [12] and at hCB1R C4.47(238)S [13] (20 nM AM3677) was “comparable to that displayed by WT hCB1R” in each case. Moreover, the Ki was 1.6 nM at hCB1R C7.42(386)S [5]; 1.9 nM at hCB1R C7.38(382)S [9]; 2.3 nM on hCB1R C1.55(139)S [10]; 2.2 nM at hCB1R C6.47(355)S [14]; 2.4 nM on hCB1R C4.47(238)S [15]. In assay [7], the maximum internalization was ~ 42%. The “effect of AM3677 preincubation on Bmax for [^3H]CP55,940 (irreversible binding)” value at hCB1R C6.47(355)S [8] was “unaffected; also recorded: did not affect”. Further, the “maximal efficacy, inhibition of forskolin-activated cAMP formation” value at hCB1R (at micromolar concentrations) is recorded as ~ 60%. Also, the “potency relative to AEA, inhibition of forskolin-stimulated cAMP production” value at hCB1R is listed as ~ 200 fold. Moreover, the IC50 at hCB1R (read-out: IC50, inhibition of forskolin-activated cAMP formation, Flp-In-293 cells overexpressing hCB1R, 5 μM forskolin, mean ± SEM, n = 3) was determined as 27.1 ± 2.2 nM. Also, the specific binding result in assay [1] is “No specific”. Further, the “effect on cAMP in non-transfected cells” value in [11] was “had no effect”. The “potency relative to AEA, [^35S]GTPγS binding” value in assay [3] (more potent than AEA) is on record as around 100 fold. Besides, in assay [3] (more potent than CP55,940), the “potency relative to CP55,940, [^35S]GTPγS binding” value is recorded as ~ 23 fold. The 50% effective concentration (EC50) in [3] (mean ± SEM) amounted to 50 ± 20 nM. Besides, the “maximum response, [^35S]GTPγS binding” value in assay [3] (relative to CP55,940 (maximum = response to 10 μM CP55,940), mean ± SEM, n = 3) came to 32 ± 2.1%. The “selectivity vs CB2R” value in the assay on rat CB1R (rCB1R) was ~ 40 fold. Further, the manner of binding result in the assay with rat CB1R (rCB1R) (rCB1R) was “irreversible”. In addition, the “reduction of [^3H]CP55,940 specific binding (Bmax)” value on hCB1R C4.47(238)S [13] (AM3677 at 10-fold its apparent Ki) is given as “at least 43%”.

In the case of `CCCCC/C=C\C/C=C\C/C=C\C/C=C\CCCC(=O)NC1CC1` [ACPA, (5Z,8Z,11Z,14Z)-eicosa-5,8,11,14-tetraenoic acid cyclopropylamide], the “potency relative to AEA, inhibition of forskolin-stimulated cAMP production” value on hCB1R is given as ~ 200 fold. In the assay on recombinant hCB1R, the agonist type result was “full agonist”. In addition, the “selectivity vs CB2R” value in the assay on rat CB1R (rCB1R) is recorded as 60 to 300 fold. Moreover, at rat CB1R (rCB1R) (read-out: apparent Ki, rCB1R, [^3H]CP55,940 as competitive radioligand), the Ki was 2.2 to 2.7 nM.
